Calls of active or inactive are those of the source. The calls are words filed in the database; no cut-off is given here.

Data set [1] relates to Erythrocyte. The data set is described as follows: Induction of [3H]-chloroquine accumulation in erythrocytes infected with chloroquine-resistant Plasmodium falciparum K1 trophozoites at 5 uM pre-incubated for 15 mins before exposure to [3H]-chloroquine measured after 1 hr by liquid scintillation counting relative to control. Format: functional. The procedure, abridged:
(§1)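 Synchronized K1-infected erythrocytes at trophozoite stage (1% hematocrit, 5% parasitemia) preincubated with test compound 15 min at 37 °C, then 4 nM 3H-CQ for 1 h at 37 °C; cells spun through dibutylphthalate, pellet digested and counted by liquid scintillation; accumulation expressed relative to untreated control; verapamil 5 µM positive control.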

Data set [2] deals with Plasmodium falciparum. The data set is described as follows: Antiplasmodial activity against chloroquine-sensitive Plasmodium falciparum D10 after 48 hrs by lactate dehydrogenase assay. Type of data set: functional, organism-based. Conditions: D10, 48 h. The procedure, abridged: (§2)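 P. falciparum D10 (CQ-sensitive) and K1 (CQ-resistant) kept in continuous in vitro culture, synchronized with 5% D-sorbitol at ring stage when needed; growth read by parasite lactate dehydrogenase assay; each compound run in duplicate on two separate occasions.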

In data set [3] the test system is Plasmodium falciparum. The data set is described as follows: Antiplasmodial activity against chloroquine-resistant Plasmodium falciparum K1 after 48 hrs by lactate dehydrogenase assay. Type of data set: functional, organism-based. Conditions: K1, 48 h. The method, boiled down: as §2
Data set [4] concerns Erythrocyte. The data set is described as follows: Induction of [3H]-chloroquine accumulation in erythrocytes infected with chloroquine-resistant Plasmodium falciparum K1 trophozoites at 1 ug/ml pre-incubated for 15 mins before exposure to [3H]-chloroquine measured after 1 hr by liquid scintillation counting relative to control. Type of data set: functional, cell-based. The procedure, abridged: as §1

The test system of a further data set is CHO. Description: Cytotoxicity against CHO cells after 48 hrs by MTT assay. Type of data set: cell-based. Conditions: Cricetulus griseus. The method, boiled down:
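CHO cells in DMEM:Ham's (1:1) with 10% heat-inactivated FCS and gentamicin, 37 °C, 5% CO2; 1×10^4 cells/well seeded 24 h, then serial dilutions from DMSO stocks (100–0.01 µg/ml) for 48 h, with medium and DMSO controls.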

The nature of data set [5]: Selectivity index, ratio of IC50 for CHO cells to IC50 for chloroquine-resistant Plasmodium falciparum K1. Format: toxicity, cell-based. Conditions: hamster, CHO cells (cytotoxicity) versus Plasmodium falciparum K1; read-out: Ratio IC50.
Data set [6] in a line: Cytotoxicity in un-parasitized erythrocytes assessed as morphological changes at 6.25 ug/ml after 48 hrs by phase contrast microscopy. Format: cell-based. Conditions: erythrocyte. The method, boiled down: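 Unparasitized erythrocytes (hematocrit 2%) held 48 h with 6.25 µg/ml compound (diluted from 100 µg/ml stocks), then fixed with 1% glutaraldehyde in paraformaldehyde; cell shape of 20 µl samples examined by phase-contrast light microscopy at ×1000.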

Data set [7] relates to Plasmodium falciparum. The data set is described as follows: Resistance index, ratio of IC50 for chloroquine-resistant Plasmodium falciparum K1 to IC50 for chloroquine-sensitive Plasmodium falciparum D10. Format: functional. The procedure, abridged: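 Resistance index computed as IC50 (K1)/IC50 (D10), both from the pLDH assay, each run in duplicate on two separate occasions.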

A short description of data set [8]: Selectivity index, ratio of IC50 for CHO cells to IC50 for chloroquine-sensitive Plasmodium falciparum D10. Type of data set: toxicity, cell-based. Conditions: hamster, CHO cells (cytotoxicity) versus Plasmodium falciparum D10; read-out: Ratio IC50.
Data set [9] relates to Plasmodium falciparum. Description: Antiplasmodial activity against Plasmodium falciparum schizonts assessed as change in parasitemia at IC50 concentration treated until all schizonts had burst and invasion was assumed to have occurred by Giemsa staining-based microscopy relative to control. Format: functional.
For data set [10], the system named is Plasmodium falciparum. The data set is described as follows: Antiplasmodial activity against Plasmodium falciparum schizonts assessed as parasitemia at IC50 concentration treated until all schizonts had burst and invasion was assumed to have occurred by Giemsa staining-based microscopy (reference value: 8.83%). Format: functional.

Regarding `COc1ccc(CCN(C)CCCC(C#N)(c2ccc(OC)c(OC)c2)C(C)C)cc1OC` (stereo unspecified), the “fold change (FC)” value with Erythrocyte [1] is reported as over 3.

Consider `CC(C)c1c(OCC(O)CN2CCN(C)CC2)ccc2c1CC[C@H]1C(C)(C)CCC[C@]21C` (stereo partly specified), for which the IC50 turned out to be 1.36 µM with Plasmodium falciparum [2], 1.39 µM with Plasmodium falciparum [3] and 3.73 µM with CHO. In addition, the result with Erythrocyte [4] was Active. The selectivity ratio in data set [5] and in data set [8] was 2.7 throughout. In addition, the Activity entry in [6] was “Toxic”. Further, in the data set with Plasmodium falciparum [7], the “Ratio IC50” value is recorded as 1.03.

On to `CC(C)c1c(O)ccc2c1CC[C@H]1C(C)(C)CCC[C@]21C` [TOTAROL], for which the figures for the IC50 in the data set on Plasmodium falciparum [2], in the data set with Plasmodium falciparum [3] and in the data set with CHO were 11.8 µM, 11.7 µM and 170 µM, respectively. Further, the selectivity ratio in [5] stood at 14.6; in data set [8], 14.5. In the data set with Plasmodium falciparum [7], the “Ratio IC50” value is 0.99.

Consider `CC(C)c1c(OCC(O)CN2C(=O)c3ccccc3C2=O)ccc2c1CC[C@H]1C(C)(C)CCC[C@]21C` (stereo partly specified), for which the values for the IC50 in the data set on Plasmodium falciparum [2] and in the data set with Plasmodium falciparum [3] were 9.55 µM and 48.3 µM, respectively. The “Ratio IC50” value with Plasmodium falciparum [7] amounted to 5.06.

For `CCOc1ccccc1N1CCN(CC(O)COc2ccc3c(c2C(C)C)CC[C@H]2C(C)(C)CCC[C@]32C)CC1` (stereo partly specified), the IC50 with Plasmodium falciparum [2] was 1.62 µM; in the data set on Plasmodium falciparum [3] it was 1.01 µM; in the data set on CHO, 183 µM. Besides, the selectivity ratio is 181 in data set [5] and 113 in data set [8]. Besides, in the data set on Plasmodium falciparum [7], the “Ratio IC50” value was 0.62.

Take `CC(C)c1c(OCC2CO2)ccc2c1CC[C@H]1C(C)(C)CCC[C@]21C` (stereo partly specified): the IC50 came to 10.3 µM with Plasmodium falciparum [2] and 14 µM in the data set with Plasmodium falciparum [3]. Besides, in the data set on Plasmodium falciparum [7], the “Ratio IC50” value is 1.36.

`c1ccc2c(OCC3CO3)cccc2c1` (stereo unspecified): in the data set on Plasmodium falciparum [2], the IC50 is over 100 µM.

For the molecule `CC(C)c1c(OCC(O)CN2CCOCC2)ccc2c1CC[C@H]1C(C)(C)CCC[C@]21C` (mixture of isomers), the IC50 turned out to be 2.07 µM in the data set with Plasmodium falciparum [2], 0.56 µM with Plasmodium falciparum [3] and 5.61 µM in the data set with CHO. Further, the selectivity ratio turned out to be 10 in data set [5] and 2.7 in data set [8]. Besides, the “Ratio IC50” value with Plasmodium falciparum [7] worked out at 0.27.

On to `CC(C)c1c(OCC(O)CN2CCN(c3ccccc3)CC2)ccc2c1CC[C@H]1C(C)(C)CCC[C@]21C` (stereo partly specified), for which the values for the IC50 in the data set on Plasmodium falciparum [2], in the data set on Plasmodium falciparum [3] and in the data set on CHO were 2.56 µM, 1.81 µM and 105 µM, respectively. The selectivity ratio in data set [5] was found to be 58.1; in [8] it was 41.2. The “Ratio IC50” value with Plasmodium falciparum [7] is 0.71.

On to `CCN(CC)CC(O)COc1ccc2c(c1C(C)C)CC[C@H]1C(C)(C)CCC[C@]21C` (stereo partly specified), for which the IC50 in the data set on Plasmodium falciparum [2] was determined as 0.61 µM; in the data set on Plasmodium falciparum [3], 0.63 µM; in the data set with CHO, 7.73 µM. Further, the values for the selectivity ratio in [5] and in data set [8] were 12.2 and 12.7, respectively. Also, in the data set with Plasmodium falciparum [7], the “Ratio IC50” value was found to be 1.04.

For `CC(C)c1c(OCC(O)CN2CCCCC2)ccc2c1CC[C@H]1C(C)(C)CCC[C@]21C` (stereo partly specified), the results for the IC50 with Plasmodium falciparum [2], with Plasmodium falciparum [3] and in the data set with CHO were 1.08 µM, 0.75 µM and 2.99 µM, respectively. The selectivity ratio amounted to 4 in data set [5] and 2.8 in data set [8]. In the data set with Plasmodium falciparum [7], the “Ratio IC50” value was 0.7.

In the data set on Plasmodium falciparum [2], `Oc1cccc2ccccc12` [1-NAPHTHOL] showed an IC50 of 56.5 µM. In other words, the double-digit micromolar range.

Turning to `CC(C)c1c(OCC(O)CNCc2ccccc2)ccc2c1CC[C@H]1C(C)(C)CCC[C@]21C` (stereo partly specified), the IC50 in the data set on Plasmodium falciparum [2] is 6.47 µM; in the data set with Plasmodium falciparum [3], 0.65 µM; in the data set on CHO it was 14.4 µM. The Activity with Plasmodium falciparum [9] was -0.52%; in data set [6] it was “Non-toxic”; in the data set on Plasmodium falciparum [10], 8.31%. Also, the selectivity ratio in data set [5] came out at 22.3; in data set [8] it was 2.2. Besides, the “Ratio IC50” value in the data set with Plasmodium falciparum [7] turned out to be 0.1.

Consider `CC(C)c1c(OCC(O)CN2CCN(c3ccccc3Cl)CC2)ccc2c1CC[C@H]1C(C)(C)CCC[C@]21C` (single isomer, unassigned), for which the IC50 came out at 3.25 µM with Plasmodium falciparum [2], 0.94 µM in the data set with Plasmodium falciparum [3] and 186 µM with CHO. Further, the values for the selectivity ratio in data set [5] and in [8] were 207 and 57.3, respectively. Also, the “Ratio IC50” value with Plasmodium falciparum [7] was found to be 0.23.

On to `OC(CNCc1ccccc1)COc1cccc2ccccc12` (racemic), for which the values for the IC50 in the data set with Plasmodium falciparum [2], with Plasmodium falciparum [3] and in the data set with CHO were 5.18 µM, 0.73 µM and 8.27 µM, respectively. Further, the figures for the Activity in the data set with Plasmodium falciparum [9] and in the data set on Plasmodium falciparum [10] were 1.41% and 10.24%, respectively. For the same molecule, the selectivity ratio in data set [5] stood at 11.2; in [8] it was 1.6. For the same molecule, in the data set on Plasmodium falciparum [7], the “Ratio IC50” value turned out to be 0.14.

For `CC(C)NCC(O)COc1cccc2ccccc12` (racemic) [PROPRANOLOL], the Activity is reported as -3.48% with Plasmodium falciparum [9] and 5.35% with Plasmodium falciparum [10].

As for `CN1CCN(CC(O)COc2ccccc2)CC1` (racemic), the IC50 in the data set on Plasmodium falciparum [2] is over 100 µM.

The molecule `OC(COc1cccc2ccccc12)CN1CCN(c2ccccc2Cl)CC1` (racemic) returned an IC50 in the data set with Plasmodium falciparum [2] of over 100 µM.

As to `Oc1ccccc1` [PHENOL], the IC50 with Plasmodium falciparum [2] was over 100 µM.

In the case of `CN1CCN(CC(O)COc2cccc3ccccc23)CC1` (racemic), the IC50 in the data set on Plasmodium falciparum [2] came to 41.8 µM; with Plasmodium falciparum [3] it was 7.23 µM; in the data set on CHO it was 261 µM. The selectivity ratio in data set [5] stood at 36.1; in [8], 6.2. In the data set with Plasmodium falciparum [7], the “Ratio IC50” value was 0.17.

For `CC(C)NCC(O)COc1ccc2c(c1C(C)C)CC[C@H]1C(C)(C)CCC[C@]21C` (stereo partly specified), the IC50 is 1.05 µM in the data set on Plasmodium falciparum [2], 0.17 µM with Plasmodium falciparum [3] and 1.28 µM with CHO. Further, the values for the Activity (with Plasmodium falciparum [9]; in data set [6]; in the data set with Plasmodium falciparum [10]) were -3.4%, “Non-toxic” and 5.43%, respectively. For the same molecule, the selectivity ratio in data set [5] is 8.7; in data set [8], 1.2. Besides, in the data set with Plasmodium falciparum [7], the “Ratio IC50” value turned out to be 0.14.

In the data set on Plasmodium falciparum [2], `Oc1ccc2ccccc2c1` [BETANAPHTHOL] returned an IC50 of over 100 µM.

In the data set with Plasmodium falciparum [2], `c1ccc(OCC2CO2)cc1` (stereo unspecified) registered an IC50 of 77 µM.

Turning to `CN1CCN(CC(O)COc2ccc3ccccc3c2)CC1` (racemic), the IC50 with Plasmodium falciparum [2] came out at 42.9 µM; in the data set on Plasmodium falciparum [3], 8.21 µM; with CHO, 149 µM. Also, the results for the selectivity ratio in data set [5] and in [8] were 18.1 and 3.5, respectively. Further, the “Ratio IC50” value with Plasmodium falciparum [7] is given as 0.19.

Take `OC(CNCc1ccccc1)COc1ccc2ccccc2c1` (racemic): the concentration for half-maximal inhibition (IC50) in the data set on Plasmodium falciparum [2] was found to be 6.77 µM; in the data set with Plasmodium falciparum [3], 13.5 µM; in the data set with CHO, 123 µM. Also, the figures for the selectivity ratio in data set [5] and in [8] were 9.1 and 18.2, respectively. Besides, the “Ratio IC50” value with Plasmodium falciparum [7] was determined as 2.

For the molecule `CC(C)c1c(OCC(O)CN2CCN(c3ccnc4cc(Cl)ccc34)CC2)ccc2c1CC[C@H]1C(C)(C)CCC[C@]21C` (single isomer, unassigned), the IC50 with Plasmodium falciparum [2] is 1.42 µM; in the data set on Plasmodium falciparum [3], 0.93 µM; with CHO, 94.2 µM. For the same molecule, the selectivity ratio in [5] is over 100; in data set [8], 67.3. Also, the “Ratio IC50” value with Plasmodium falciparum [7] was determined as 0.64.

The values are drawn from ChEMBL document CHEMBL1926568, “Synthesis, biological evaluation and mechanistic studies of totarol amino alcohol derivatives as potential antimalarial agents” (Bioorg Med Chem, 2012).
